CAL PDZ FP-1: CAL PDZ (human) peptide binding inhibition; Q9HD26; purified CAL PDZ, TMR-peptide fluorescence polarization, 1 h; inhibition, % at 24.9 µM; 0.92% of 300,000 active;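 active = mean inhibition of at least 30% with at least half of replicates also reaching 30%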
SR-BI DiI inh: inhibitors of mouse SR-BI mediated HDL lipid uptake; Q61009; ldlA[mSR-BI] CHO cells, DiI-HDL uptake fluorescence, 3 h; inhibition, % at 12.5 µM; 0.96% of 320,000 active; AID 488896;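 active = mean replicate inhibition of at least 70% and a set share of replicates each scoring 70 or more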
Target sequence (Q61009 whole entry, looked up): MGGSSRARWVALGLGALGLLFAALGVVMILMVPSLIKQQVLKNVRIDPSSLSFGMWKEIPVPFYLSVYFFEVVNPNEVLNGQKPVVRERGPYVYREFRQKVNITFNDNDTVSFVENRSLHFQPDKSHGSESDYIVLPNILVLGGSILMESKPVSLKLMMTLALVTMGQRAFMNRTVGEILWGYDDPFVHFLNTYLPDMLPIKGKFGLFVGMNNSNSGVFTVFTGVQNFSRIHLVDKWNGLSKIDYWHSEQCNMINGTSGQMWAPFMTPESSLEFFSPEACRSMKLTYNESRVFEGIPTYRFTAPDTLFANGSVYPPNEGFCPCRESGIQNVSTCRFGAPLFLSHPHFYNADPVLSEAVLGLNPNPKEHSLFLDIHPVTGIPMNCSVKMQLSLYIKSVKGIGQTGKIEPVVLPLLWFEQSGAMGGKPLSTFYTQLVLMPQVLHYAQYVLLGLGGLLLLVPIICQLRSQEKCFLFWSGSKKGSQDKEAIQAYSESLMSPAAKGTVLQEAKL
miR122 inh: miR-122 inhibition in Huh7 cells | activation (reporter increase), % at 12.5 µM | Huh7 miR-122 Renilla luciferase sensor, 48 h; neutral wells = 0, positive control = 100 | AID 602342 | 0.3% of 340,000 active;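 active = mean replicate activation score at least 90 and every replicate individually at or above 90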;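 also: higher luciferase means less miR-122 activity so hits act as miR-122 inhibitors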
CAL PDZ FP-2: blocks peptide binding to human CAL PDZ domain. purified CAL PDZ, TMR-peptide fluorescence polarization, 1 h. 0.02% of 330,000 active. inhibition, % at 20 µM;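 active = highest replicate inhibition of at least 40%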
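Test system: purified CerCALP PDZ construct; Compound dosing: one concentration, 20 µM compound; Also added: TMR-labelled reporter peptide T*-PRC34 bound in PDZ groove; Read-out: inhibition from polarization loss; Controls: unlabelled peptide and DMSO controls; Signal: FP readout, S and P plane fluorescence; Incubation: 1 h at RT.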
ARNT TACC3 PPI: disruptors of human ARNT/TACC3 interaction; Q9Y6A5; inhibition, % at 9.99 µM; 0.66% of 390,000 active; AlphaScreen His-ARNT PAS-B/GST-TACC3 binding, luminescence; TACC3 fragment carries E629A point mutation;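 active = mean inhibition of replicates at least 50% and at least half of replicates each reaching 50%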
SR-BI uptake up: enhances SR-BI lipid uptake from DiI-HDL. CHO ldlA[mSR-BI] cells, DiI-HDL uptake fluorescence, 3 h; 100 = double the neutral-control signal. 0.096% of 320,000 active. AID 504775. activation, % at 12.5 µM;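 active = mean replicate activation of at least 60% and every replicate at or above 60%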
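Assay system: CHO ldlA[mSR-BI] cells, LDL receptor-null, SR-BI overexpressing; medium: Ham's F12 with 0.5% BSA, HEPES 25 mM, pH 7.4; also added: DiI-HDL 10 µg/mL; timing: 3 h uptake period with compound, 37 °C; signal: DiI fluorescence, bottom read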
Hits are given with their value; 0 = inactive; - = no result shown; + = active, no number; [ ] = dose if it differs, or a comment. In the library only some 2.1% were active in any assay of this set; here they are far more common.

SMILES	CAL PDZ FP-1	SR-BI DiI inh	miR122 inh	CAL PDZ FP-2	ARNT TACC3 PPI	SR-BI uptake up
CC(=O)Nc1ccc2c(c1)C(=O)N(C)[C@@H]1CC[C@H](CC(=O)N3CCc4ccccc4C3)O[C@@H]1CO2	-	-	0	-	0	-
CCOc1ccc(OCC)c(NC(=O)Nc2ccc3c(c2)N(C)C(=O)CS3)c1	0	87.6	0	0	0	0
COc1cc(OC)c(NC(=O)c2cncn2-c2ccc(F)cc2)cc1Cl	0	72	0	0	0	0
COc1cccc(C(=O)NC2CC3CCC(C2)N3Cc2ccccc2)c1 (stereo not drawn)	39	0	0	0	0	0
Cc1ccc(CSc2ccc(S(=O)(=O)N3CCOCC3)cn2)cc1	-	0	0	0	0	0
O=C(C1CCC1)N1CC[C@@H]2[C@H](CO)Nc3ccc(-c4cccc(F)c4)cc3[C@@H]21	-	-	0	-	0	-
C[C@@H]1CCCCO[C@H](CN(C)S(=O)(=O)c2ccc(F)cc2)[C@H](C)CN([C@@H](C)CO)C(=O)c2cc(NC(=O)Nc3cccc4ccccc34)ccc2O1	-	-	0	-	0	-
COc1ccc(S(=O)(=O)N(C)C[C@@H]2Oc3ccc(NC(=O)NC(C)C)cc3C(=O)N([C@H](C)CO)C[C@@H]2C)cc1	-	-	0	-	-	-
COc1cccc(NC(=O)N2C[C@@H](O)COC[C@H]3O[C@@H](CC(=O)NCc4ccccc4F)CC[C@@H]32)c1	-	-	0	-	0	-
CCOCCc1nnc(NC(=O)CCC2CCCCC2)s1	74	0	0	0	0	0
O=C1CC(c2ccc3c(c2)OCCO3)Oc2ccc([N+](=O)[O-])cc21 (stereo not drawn)	79.2	0	0	0	0	0
COCC(=O)Nc1nc2ccc(C)cc2s1	0	0	-	0	0	0
CC(=O)N1[C@H](CNC(=O)C2CC2)[C@@H](c2ccc(-c3ccccc3)cc2)[C@@H]1CO	-	-	200[16.7 µM]	-	0	-
Cc1ccc(CCNC(=O)CCn2c(=O)c3cccn3c3ccc(F)cc32)cc1	38.9	0	0	0	0	0
O=C(Nc1cc(Cl)ccn1)C1CCN(S(=O)(=O)c2cccs2)CC1	33	0	0	0	0	0
CC(NC(=O)c1ccccc1F)c1nnc(SCC(=O)NC2CCCC2)n1C (stereo not drawn)	0	0	-	0	0	0
COC(=O)c1c(CC[C@@H](CO)NC(=O)N[C@H](Cc2ccccc2)Cn2cc(-c3ccccn3)nn2)oc(C(C)=O)c1C(=O)OC	-	-	-	-	22	-
Cc1cccnc1NC(=O)c1ccc(Br)o1	0	0	0	0	0	0
COc1ccc(-c2noc(-c3ccccc3C(=O)NCC3CCCO3)n2)cc1 (stereo not drawn)	70	0	-	0	0	0
COCC(=O)Nc1ccc2c(c1)OC[C@H](C)N(Cc1cc(F)ccc1F)C[C@@H](C)[C@H](OC)CN(C)C2=O	-	-	-	-	0	-
CCOc1cc(C)c(Cl)cc1S(=O)(=O)NC1CC(C)(C)NC(C)(C)C1	0	0	181	0	0	0
Cc1ccc(CNc2ncnc3[nH]ncc23)cc1	62	0	0	0	0	0
Cc1ccc(NC(=O)Cc2sc(C)nc2-c2ccc(C)cc2)cc1	0	0	-	0	0	0
O=C(NCCCn1ccnc1)c1ccc(Cl)cc1[N+](=O)[O-]	0	0	-	0	-	0
Cc1nn(-c2ccccc2)c(N2CCCC2)c1/C=N/NC(=O)c1cc(-c2cccnc2)nc2ccccc12	0	89	0	0	0	0
SMILES	CAL PDZ FP-1	SR-BI DiI inh	miR122 inh	CAL PDZ FP-2	ARNT TACC3 PPI	SR-BI uptake up
Cc1ccc2[nH]c(=O)c(COC(=O)C3CCCCC3)cc2c1	+	0	0	0	0	0
COc1ccc(OC)c(S(=O)(=O)N2CCCCCC2)c1	0	0	0	0	0	0
Cc1ccc(NC(=O)CCC(=O)N/N=C/c2cc([N+](=O)[O-])ccc2O)cc1	0	0	0	0	0	0
Cc1ccc(Nc2cc(C)nc3ncnn23)c(C)c1	0	0	0	-	0	0
O=C(Nc1ccc2c(c1)[C@H]1C[C@H](CC(=O)N3CCOCC3)O[C@H](CO)[C@H]1O2)c1ccc2c(c1)OCO2	-	-	0	-	0	-
CC(=O)c1ccc(NC(=O)Cn2cnc(S(=O)(=O)N3CCCCC3)c2)cc1	0	0	0	0	-	0
CCCN(C)C[C@@H]1Oc2ncc(-c3ccccc3F)cc2C(=O)N([C@H](C)CO)C[C@@H]1C	-	-	0	-	0	-
CCOc1ccc(NCc2nnc(SCC(=O)Nc3nc(-c4ccccc4)cs3)n2-c2ccccc2)cc1	0	74.7	-	0	0	0
Oc1cc(Nc2cccnc2)cc2cccnc12	0	0	0	0	58	0
C[C@H]1CN([C@@H](C)CO)S(=O)(=O)c2ccc(C#Cc3ccc(F)cc3)cc2O[C@@H]1CN(C)C(=O)CN(C)C	-	-	0	-	0	-
COc1ccccc1NC(=O)CN1CCN(CC(=O)Nc2ccc(F)cc2)CC1	0	0	0	0	0	0
COc1ccc(OC)c(NC(=O)Nc2cccc3ccccc23)c1	0	0	0	0	0	0
C[C@@H]1CCCCO[C@H](CN(C)Cc2ccc3c(c2)OCO3)[C@H](C)CN([C@@H](C)CO)C(=O)c2cc(NC(=O)Nc3ccc(F)cc3)ccc2O1	-	-	0	-	0	-
CC(C)NC(=O)Nc1ccc2c(c1)C(=O)N([C@H](C)CO)C[C@H](C)[C@@H](CN(C)Cc1ccncc1)O2	-	-	0	-	0	-
C[C@@H]1CN([C@H](C)CO)C(=O)Cc2cc(NC(=O)Nc3ccc4c(c3)OCO4)ccc2O[C@@H]1CN(C)C(=O)Nc1cccc2ccccc12	-	-	129[16.7 µM]	-	-	-
O=[N+]([O-])c1cccc(S(=O)(=O)Nc2nc3ccccc3nc2Nc2cccc(S(=O)(=O)N3CCCCC3)c2)c1	0	76	-	0	0	0
O=C(Nc1cccc(C(=O)N2CCCC2)c1)C1CCCC1	0	0	0	0	0	0
Cc1ccccc1NNC(=O)C(=O)NNc1ccccc1C	32.8	0	-	0	0	0
CNC[C@@H]1Oc2ccc(NC(=O)Cn3cnnn3)cc2CC(=O)N([C@@H](C)CO)C[C@@H]1C	-	-	0	-	-	-
CCNC(=O)[C@@H]1[C@@H](CO)[C@@H]2Cn3c(ccc(-c4ccccc4)c3=O)[C@@H]2N1Cc1ccccn1	-	-	0	-	43	-
CCCCNS(=O)(=O)c1cc(-c2nn(C)c(=O)c3ccccc23)ccc1C	56.2	0	0	0	0	0
COc1ccc(-c2ccc(NCCC3=CCCCC3)nn2)cc1OC	0	75	0	0	0	0
O=C(Nc1cccc(-c2csc(Nc3ccccc3)n2)c1)c1cc([N+](=O)[O-])cc(C(F)(F)F)c1	0	97	0	0	0	0
Cc1ccccc1SCC(=O)NCC(c1ccc(F)cc1)N1CCOCC1 (stereo not drawn)	53	0	0	0	-	0
COC(=O)C(NC(=O)c1ccco1)(Nc1nc(C2CC2)cs1)C(F)(F)F (stereo not drawn)	37	0	0	0	0	0
CN1C(=O)c2cc(NC(=O)C3CC3)ccc2OC[C@@H]2O[C@H](CC(=O)NCCc3ccncc3)CC[C@@H]21	-	-	0	-	0	-
CCOc1ccc(C(C)=O)cc1CSc1nnc(-c2ccoc2C)n1N	0	71	-	0	0	-
CNC[C@@H]1OCCCC[C@H](C)Oc2ccc(NC(=O)CCC(F)(F)F)cc2C(=O)N([C@H](C)CO)C[C@H]1C	-	-	0	-	0	-
Cc1ccc(CSc2ccc(S(=O)(=O)N3CCCC3)cn2)cc1	71.0	0	0	0	0	0

Assay outcomes from PubChem.
